Results of several laboratories.
Lines come from different studies, so protocols differ.
CDK2 with cyclin E: Cyclin-dependent kinase 2, with cyclin E (CDK2, Homo sapiens, UniProt P24941)
CDK2 with cyclin A: Cyclin-dependent kinase 2, with cyclin A (CDK2, Homo sapiens, UniProt P24941)
CDK2: Cyclin-dependent kinase 2 (CDK2, Homo sapiens, UniProt P24941)

O=C(Nc1cccnn1)N1CCN([C@@H]2CCOc3cc(C(F)(F)F)ccc32)CC1
inhibition (CDK2 with cyclin E; cell-free assay, inhibitor; 20 µM): 3%

Cn1cc(-c2cccc(N3CCc4c(sc5c4CC(C)(C)C5)C3=O)c2CO)cc(Nc2ccncn2)c1=O
inhibition (CDK2 with cyclin A; enzyme activity, inhibitor; 1 µM): -4%

Cn1cncc1[C@@](O)(COc1ccc(C#N)cc1-c1ccc(OC(F)(F)F)cc1)c1ccc(C#N)cc1
remaining binding (CDK2; cell-free assay, competition with immobilised ligand; 1 µM): 89%

Cn1cc(-c2cc(F)cc(N3CCn4c(cc5c4CCCC5)C3=O)c2CO)cc(Nc2ccc(N3CCN(C4COC4)CC3)cn2)c1=O
inhibition (CDK2 with cyclin A; enzyme activity, inhibitor; 0.1 µM): 7%

COc1ncccc1-c1cnn2ccc(N3CCN(C(=O)OC(C)C)CC3)nc12
remaining binding (CDK2; binding, competition with immobilised ligand; 1 µM): 99%

O=c1[nH]c2ccccc2n1C1CCN(Cc2ccc(-c3[nH]c4cc5ncnc5cc4nc3-c3ccccc3)cc2)CC1
remaining signal (CDK2 with cyclin E; cell-free assay; 0.5 µM): 95.6%

Nc1ncc(-c2nc(N3CCOCC3)nc(N3CCOCC3)n2)c(C(F)F)n1
remaining binding (CDK2; binding, competition with immobilised ligand; 10 µM): 100%

Cc1ncc(C)n2nc(/C=C/c3nc(N4CCCC4)cc(N4CCOCC4)n3)nc12
inhibition (CDK2 with cyclin A; enzyme activity, inhibitor; 10 µM): -3%

N#CC1(c2ccccn2)CCN(Cc2cc(C(=O)O)c(=O)n3ccccc23)CC1
remaining binding (CDK2; cell-free assay, competition with immobilised ligand; 1 µM): 100%

CC(C)(C)c1cc(C=C(C#N)C#N)cc(Br)c1O
remaining activity (CDK2 with cyclin E; enzyme activity, inhibitor; 0.5 µM): 77.6%

C#Cc1n[nH]c2c(-c3cn([C@@H](C)c4ccccc4)c(=O)[nH]c3=O)cc(F)cc12
inhibition (CDK2 with cyclin A; enzyme activity, inhibitor; 0.1 µM): 6.3%
